Measured values taken from ChEMBL document CHEMBL4513216, “Probing the Open Global Health Chemical Diversity Library for Multistage-Active Starting Points for Next-Generation Antimalarials” (ACS Infect Dis, 2020).

Assay: Toxicity liver stage against HepG2, at 10uM
Format: cell-based
Design: test concentration 10 uM, cell line HepG2-A16-CD81EGFP
Conditions: human, HepG2-A16-CD81EGFP cells; read-out: INHIBITION
Outline: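 Uninfected HepG2-A16-CD81EGFP cells, 3 × 10^3 per well, 1536-well, plated on prespotted compound at 10 μM final, parasite-free screening media added to match infected plates; puromycin 10 μM positive, DMSO 0.5% negative; run in parallel with 48 h PbLuc assay at 37 °C, 5% CO2; viability by CellTiter-Glo luminescence, normalized to controls.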

SMILES	cytotoxicity at 10 µM [%]
COc1c(C)cnc(CNC(=O)CCOCc2ccccc2)c1C	-4.31
O=C1CNc2ncnc(N3CCN(Cc4cccc(F)c4)CC3)c2N1	7.88
COCCN1CCC(Cc2cncc(-c3ccc(C(=O)O)cc3)n2)C1 (configuration not stated)	-0.413
CC(NC(=O)N(C)Cc1ccsc1)c1ccc2c(c1)NC(=O)CO2 (configuration not stated)	-7.77
Cc1nc(CN2C[C@H]3C[C@H](C(=O)NCC4CC4)N(C)[C@H]3C2)cs1	-5.13
CCn1ccnc1CN1CCN(CC(=O)NC2CCOCC2)CC1	-6.22
O=C1CCCN1C1CCCN(CCOc2ccc(F)cc2)C1 (configuration not stated)	7.62
CC(C)N(C)C(=O)C1=NOC2(CCN(C(=O)c3ccccn3)C2)C1 (configuration not stated)	-13.4
CCn1cnnc1CNC(=O)N1CCC(Cc2cccnc2)CC1	4.38
COc1ccc2cccc(CC(=O)NCCCc3n[nH]c(C)n3)c2c1	-2.11
CCOCCCNC(=O)c1cc(C(C)C)nc(N2CCCCCC2)n1	8.53
CCn1cncc1Cn1ncc2ccccc2c1=O	3.7
CC(C)c1cc(NCC(O)c2ccc(F)cc2)n2nccc2n1 (configuration not stated)	0.255
Cc1ccccc1-c1cc(NC(=O)CC(C)C)n(CCO)n1	7.47
O=C(COCc1ccccc1)Nc1ccccn1	-27.7
CCN1C(=O)C2(CCN(CCN(C)C)CC2)c2ccccc21	-112
CN(C)C(CNC(=O)c1[nH]nc(C2CC2)c1Br)C1CC1 (configuration not stated)	-4.14
Cc1ccccc1C1(CN)CCCCC1	2.29
CN(Cc1ccco1)C1CCC12CCN(C(=O)c1ccnnc1)CC2 (configuration not stated)	0.081
CN1N=C(C(=O)N2CCCC(CCc3cccc(F)c3)C2)CCC1=O (configuration not stated)	-3.42
CN(C)[C@@H]1CN(C(=O)c2cc3ccc(F)cc3[nH]2)C[C@H]1O	1.05
Cc1cc(C)n(CC(=O)N2CCC(c3ccn4nccc4n3)CC2)n1	-0.0825
COCCn1/c(=N\C(=O)CN(C)S(C)(=O)=O)sc2cccc(F)c21	-11.5

SMILES	cytotoxicity at 10 µM [%]
O=C(NCC(O)c1ccoc1)Nc1cccs1 (configuration not stated)	-11.1
Cc1ccc(Cl)c(C)c1NC(=O)N1CCCN(Cc2ccccn2)CC1	0.617
O=C(CCCNc1ncccn1)N1CCCC(n2ccnc2)C1 (configuration not stated)	-15.1
CC(C)Cn1nccc1NC(=O)CN1CCOC(Cn2cccn2)C1 (configuration not stated)	-12
O=C(NCCn1nc2ccccn2c1=O)c1cc[nH]n1	3.45
Cc1ccc(C2CN(Cc3cnc(-c4cccnc4)s3)CCO2)o1 (configuration not stated)	-10.9
CCCN(C)c1ccc(C(=O)Nc2c(C)nn(C(C)C)c2C)cc1	-2.84
CO[C@@H]1CCN(c2nnc(C)s2)C[C@@H]1Cc1cccc(C)c1	11.8
COc1ccccc1C(=O)N1CCN(C(=O)CCCc2cn[nH]c2)CC1	2.68
Nc1ccnc(N2CCCC(CO)(Cc3cccc(Cl)c3)C2)n1 (configuration not stated)	0.528
COCc1noc(CN2CC(=O)N(C)c3ccccc3C2=O)n1	-6.3
O=C(c1ccccc1)N1CCN(CC2CCOc3ccccc3C2)CC1 (configuration not stated)	-0.966
O=S(=O)(c1c(N2CCCC2)ccc2nonc12)N1CCCC1	5.95
O=C(O)c1nnn(-c2ccccc2)c1-c1ccncc1	2.33
CC(C)(C)OC(=O)N[C@H]1CCN(c2cncc(Br)c2)C1	-52.8
CCOc1ncc(NC(=O)c2ccccn2)c(OCC)n1	-0.191
Cc1nccn1CCN(C)c1cc(C(C)C)nc2ccnn12	-3.88
Cc1ccc(CN2CC[C@@H](O)[C@@H]2Cc2cnn(C)c2)o1	-71
CNc1cncc(C2CCCN2C(=O)c2ccc3oc(=O)n(C)c3c2)n1 (configuration not stated)	-1.57
COC(=O)c1ccc(CN(C(C)C)C(C)C)o1	2.21
CC(C)c1noc(C(C)N2CCN(Cc3ccccc3C#N)CC2)n1 (configuration not stated)	-8.13
CC(C)CC(=O)N1CC(=O)c2sc(Nc3ccc(F)cc3F)nc2C1	-2.89
COc1ccc(C(=O)N2CCN(C(=O)c3csc(C(C)C)n3)CC2)cc1	-10.4

SMILES	cytotoxicity at 10 µM [%]
N#CCCCS(=O)(=O)NC(=O)c1cccc(Cl)c1F	-2.8
CC(O)c1cccc(OCc2ccon2)c1 (configuration not stated)	-5.28
CC1(c2ncc(CN(CC(=O)O)Cc3ccccc3)cn2)CCCCO1 (configuration not stated)	-3.73
Cc1cc(N2CCCC2c2nnc3n2CCCCC3)nc(N)n1 (configuration not stated)	-10.1
Cc1noc(C)c1CNC(=O)NCCOc1ccc(F)cc1F	0.409
CN(C)c1nccnc1C1CCN(c2cnccn2)CC1	4.58
Cn1c2ncccc2c(=O)n1CC(=O)Nc1ccc(F)c(F)c1	16.5
COc1ccccc1CCN(C)C(=O)NC(C)c1nncn1C (configuration not stated)	-1.88
Cc1nnc2n1CCN(Cc1ccc3c(c1)OCCO3)C2	-8.95
Cc1ccc(CN2CCC3(CC2)CC(c2cccnc2)C(=O)N3C)o1 (configuration not stated)	-2.71
CN1CCc2nc3cc(C(=O)NCc4cccs4)ccc3c(=O)n2CC1	0.207
Cc1cc(C)c2c(c1)C(NCc1c(C)nn(C)c1N(C)C)CCO2 (configuration not stated)	-4.07
OCc1ccccc1CNCC1CNc2ccnn2C1 (configuration not stated)	-11.9
O=C1NCc2ccccc2CC12CCN(Cc1ccncc1Cl)C2 (configuration not stated)	8.27
O=C(O)C(c1ccc2[nH]ccc2c1)N1CCN(c2cnccn2)CC1 (configuration not stated)	2.56
Cc1n[nH]c(C2CN(C(=O)c3scnc3C)CCO2)n1 (configuration not stated)	10.6
COCCN(CC1CC1)c1nc(CCN)nc2sc(C)c(C)c12	0.956
Cn1ccc2cc(C(=O)NC3CCOC(C)(C)C3)ccc21 (configuration not stated)	1.67
CCc1cccc(N2CCC(NC(=O)c3ccoc3C)CC2)c1	-10.8
Cc1nn(C)c(N(C)C)c1CNCc1ccc2c(c1)OCO2	-2.51
O=C1CCC(C(=O)NCc2nncn2-c2ccccc2)CN1 (configuration not stated)	-12.7
CSCc1noc(CNC(=O)[C@H]2CNC[C@@H](C(=O)N3CCCC3)C2)n1	2.79
c1ccc(CN2CC[C@H]3CO[C@H](CNc4ncccn4)[C@H]3C2)nc1	-9.63

SMILES	cytotoxicity at 10 µM [%]
Cc1csc(CN(C)S(=O)(=O)c2ccc(C)c(N(C)C)c2)n1	13.7
CSc1ccc(-c2nc(CN3CCC(C(N)=O)CC3)c(C)o2)cc1	4.58
CCOc1cc(C(=O)N2CCCC(n3nc(C)nc3C)C2)ccn1 (configuration not stated)	-5.99
FC(F)(F)c1ccc(-c2noc3c2CN(CC2CCCO2)CC3)cc1 (configuration not stated)	1.99
O=C(CCn1ccc2ccc(Br)cc21)/N=c1\[nH]nc(C2CCCO2)s1 (configuration not stated)	-9.46
Cc1noc(CS(=O)(=O)c2cc(F)ccc2F)n1	-0.23
Cn1ccc(NC(=O)CN2C[C@@H]3CC[C@H]2CN(Cc2ccccn2)C3)n1	0.936
Cc1ccsc1C(=O)N1CC(C(=O)N2CCOCC2)C2(CCOCC2)C1 (configuration not stated)	1.47
Cn1cc(C(=O)N2CCCC2c2noc(C3CC3)n2)c2ccccc21 (configuration not stated)	-0.249
CN(Cc1ccc(Cl)s1)C1CCCN(c2cccnn2)C1 (configuration not stated)	-4.27
O=C(c1cn(CCN2CCCCC2)nn1)N1CCSCC1	2.34
O=c1c2c(ncn1CCO)nc1n2CCC1	-11.3
O=C(c1ccc(F)cc1)N(CCCO)S(=O)(=O)c1cccs1	-6.24
COCCCSc1ccc(NCc2scnc2C)cc1	55.3
CCc1nc(CN2CCCC(NCc3cccc(C(N)=O)c3)C2)no1 (configuration not stated)	1.56
CCn1ccnc1CN(C)Cc1nc(CCC(C)C)no1	2.89
COc1ccc(CNC(=O)Nc2ccc(S(=O)(=O)C(F)F)cc2)cc1	33.6
Cc1noc([C@H]2C[C@@H]3CCN(c4nnc(C)s4)C[C@H]3O2)n1	3.55
COc1cccc(CN2C[C@@H]3COC[C@]3(COc3cccnc3)C2)c1	-64.7
Cc1cc(NCCCNc2cccnc2)n2nc(C)c(C)c2n1	2.35
Cc1cc(C)cc(N(CCC#N)C(=O)CN2CCCC2c2cccs2)c1 (configuration not stated)	-1.61
CCNC(=O)NCCc1csc(N2CCCC2)n1	-4.63
O=C(c1ccc(-n2cnnc2)cc1)N1CCC(Nc2cccnn2)CC1	-6.12

SMILES	cytotoxicity at 10 µM [%]
Cc1c(CN2C[C@H](O)[C@@H](N3CCOCC3)C2)[nH]c2ccc(F)cc12	5.86
CC(C)c1nc(CN(C)C(=O)CNC(N)=O)cs1	17.4
CC[C@@H]1N(Cc2ccncc2)CCC[C@]12CCC(=O)N2CCOC	11.5
CCC(C)(CNC(=O)Nc1nncs1)N1CCOCC1 (configuration not stated)	-7.98
O=C(C1CCC1)N1CCCn2nc(CNc3ncccn3)cc2C1	-123
CCNc1nc(-c2cccnc2)c(-c2ccnc(N3CCCC3)n2)s1	-5.14
CN(CC(C)(CO)CO)C(=O)Nc1cc(F)cc(F)c1	0.669
Cc1cc(F)cc(S(=O)(=O)NCCCN2CCC(O)CC2)c1	-20.1
COc1ccc(S(N)(=O)=O)cc1C(=O)N(C)Cc1cc(C)on1	-4.3
CCc1[nH]nc(NC(=O)c2cc[nH]n2)c1C	-3.98
c1c[nH]c(CN2CCC3(CC2)COCCN(CCN2CCCC2)C3)c1	-3.86
CC(C)C(=O)NS(=O)(=O)c1ccc2c(c1)N(C)CCC2	-0.447
Cc1cccc(-c2noc(CN3CCOCC3C)n2)c1 (configuration not stated)	-11.9
Cn1c(CO[C@H]2CN(S(C)(=O)=O)C[C@H]2F)nc2ccccc21	-0.714
CCC(C)N(C)CCNC(=O)c1ccccc1OCCOC (configuration not stated)	0.386
FC(F)(F)c1nc(C2CCNCC2)no1	5.88
Cc1ccc(CNC2CCN(CCc3ccncc3)CC2)cc1C	-8.92
CS(=O)(=O)NCCC(=O)N1CCCC1c1noc(C2CC2)n1 (configuration not stated)	-10.4
CC(C)c1nn(C)c(Cl)c1CNC1CCOc2ccccc21 (configuration not stated)	53.2
CCNS(=O)(=O)c1ccc(C)c(C(=O)N(C)Cc2ccccc2C)c1	0.997
